ChEMBL document CHEMBL4689842, “EUbOPEN Chemogenomics Library wave 1” (2021)

System: U2OS
Experiment: Multiplex assay against U2OS
Assay type: toxicity, cell-based
Conditions: human
Procedure, shortened: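 Per cents of healthy-nucleus cells form the tubulin, mitochondrial-mass and membrane-permeability phenotype values. Live cells were stained at seeding with Hoechst33342, BioTracker Green Microtubule Cytoskeleton Dye, MitoTracker Red and Annexin V Alexa Fluor 680. After compound addition they were imaged on a CQ1 microscope at 37°C and 5% CO2, and CellPathfinder machine-learning gating split them into Hoechst high-intensity objects or normal cells, normal cells into healthy, pyknosed or fragmented nuclei, and pyknosed cells into mitotic or apoptotic.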

[1] = 12 h, 1 µM, compound concentration 1 uM, replicate 1
[2] = 12 h, 1 µM, compound concentration 1 uM, replicate 2
[3] = 12 h, 10 µM, compound concentration 10 uM, replicate 1
[4] = 12 h, 10 µM, compound concentration 10 uM, replicate 2
[5] = 24 h, 1 µM, compound concentration 1 uM, replicate 1
[6] = 24 h, 1 µM, compound concentration 1 uM, replicate 2
[7] = 24 h, 10 µM, compound concentration 10 uM, replicate 1
[8] = 24 h, 10 µM, compound concentration 10 uM, replicate 2

In the case of `NC(=O)c1ccc2nc(-c3ccc(C4(N)CCC4)cc3)c(-c3ccccc3)n2n1` [BAY-1125976], the “Population Apoptotic (%)” value [1] is reported as 52%, the “Population Healthy Nuclei (%)” value [1] is reported as 79% and the “Population Hoechst High Intensity Objects (%)” value [1] is reported as 6%. For the same molecule, the “Population Mitochondria Different-Phenotype (%)” value [1] was 19%, the “Population Mitotic Cells (%)” value [1] was 47% and the “Population Normal (%)” value [1] was 93%. For the same molecule, the “Population Tubulin-Different-Phenotype (%)” value [1] was 46%, the “Total Cell Count” value [1] was 239 and the “Population Apoptotic (%)” value [2] was 42%. For the same molecule, the “Population Healthy Nuclei (%)” value [2] was 80%, the “Population Hoechst High Intensity Objects (%)” value [2] was 12% and the “Population Mitotic Cells (%)” value [2] was 57%. The “Population Normal (%)” value [2] was 87%, the “Population Tubulin-Different-Phenotype (%)” value [2] was 35% and the “Total Cell Count” value [2] was 109. The “Population Apoptotic (%)” value [3] was 66%, the “Population Healthy Nuclei (%)” value [3] was 92% and the “Population Mitochondria Different-Phenotype (%)” value [3] was 24%. The “Population Mitotic Cells (%)” value [3] was 33%, the “Population Tubulin-Different-Phenotype (%)” value [3] was 27% and the “Total Cell Count” value [3] was 210. For the same molecule, the “Population Apoptotic (%)” value [4] was 20%, the “Population Healthy Nuclei (%)” value [4] was 88% and the “Population Hoechst High Intensity Objects (%)” value [4] was 4%. The “Population Mitochondria Different-Phenotype (%)” value [4] was 23%, the “Population Mitotic Cells (%)” value [4] was 80% and the “Population Normal (%)” value [4] was 95%. The “Population Tubulin-Different-Phenotype (%)” value [4] was 18%, the “Total Cell Count” value [4] was 165 and the “Population Apoptotic (%)” value [5] was 42%. For the same molecule, the “Population Healthy Nuclei (%)” value [5] was 76%, the “Population Hoechst High Intensity Objects (%)” value [5] was 5% and the “Population Mitochondria Different-Phenotype (%)” value [5] was 18%. For the same molecule, the “Population Mitotic Cells (%)” value [5] was 57%, the “Population Normal (%)” value [5] was 94% and the “Population Tubulin-Different-Phenotype (%)” value [5] was 23%. The “Total Cell Count” value [5] was 273, the “Population Apoptotic (%)” value [6] was 44% and the “Population Healthy Nuclei (%)” value [6] was 77%. The “Population Hoechst High Intensity Objects (%)” value [6] was 8%, the “Population Mitochondria Different-Phenotype (%)” value [6] was 20% and the “Population Mitotic Cells (%)” value [6] was 55%. The “Population Normal (%)” value [6] was 91%, the “Population Tubulin-Different-Phenotype (%)” value [6] was 13% and the “Total Cell Count” value [6] was 124. The “Population Apoptotic (%)” value [7] was 33%, the “Population Hoechst High Intensity Objects (%)” value [7] was 1% and the “Population Mitochondria Different-Phenotype (%)” value [7] was 31%. The “Population Mitotic Cells (%)” value [7] was 66%, the “Population Normal (%)” value [7] was 98% and the “Population Tubulin-Different-Phenotype (%)” value [7] was 30%. The “Total Cell Count” value [7] was 258, the “Population Apoptotic (%)” value [8] was 7% and the “Population Healthy Nuclei (%)” value [8] was 87%. The “Population Hoechst High Intensity Objects (%)” value [8] was 5%, the “Population Mitochondria Different-Phenotype (%)” value [8] was 28% and the “Population Mitotic Cells (%)” value [8] was 92%. The “Population Normal (%)” value [8] was 94%, the “Population Tubulin-Different-Phenotype (%)” value [8] was 25% and the “Total Cell Count” value [8] was 213.
With `CC[C@@H]1C(=O)N(C)c2cnc(Nc3ccc(C(=O)NC4CCN(C)CC4)cc3OC)nc2N1C1CCCC1` [BI-2536] the “Population Apoptotic (%)” value [1] was 100%, the “Population Fragmented Nuclei (%)” value [1] was 16% and the “Population Healthy Nuclei (%)” value [1] was 80%. For the same molecule, the “Population Hoechst High Intensity Objects (%)” value [1] was 1%, the “Population Membrane Permeable-Phenotype (%)” value [1] was 40% and the “Population Mitochondria Different-Phenotype (%)” value [1] was 16%. The “Population Mitotic Cells (%)” value [1] was 0%, the “Population Normal (%)” value [1] was 98% and the “Population Pyknosed Nuclei (%)” value [1] was 3%. The “Population Tubulin-Different-Phenotype (%)” value [1] was 35%, the “Total Cell Count” value [1] was 142 and the “Population Apoptotic (%)” value [2] was 70%. For the same molecule, the “Population Fragmented Nuclei (%)” value [2] was 10%, the “Population Healthy Nuclei (%)” value [2] was 79% and the “Population Hoechst High Intensity Objects (%)” value [2] was 8%. The “Population Membrane Permeable-Phenotype (%)” value [2] was 33%, the “Population Mitochondria Different-Phenotype (%)” value [2] was 24% and the “Population Mitotic Cells (%)” value [2] was 30%. For the same molecule, the “Population Normal (%)” value [2] was 91%, the “Population Pyknosed Nuclei (%)” value [2] was 10% and the “Population Tubulin-Different-Phenotype (%)” value [2] was 34%. For the same molecule, the “Total Cell Count” value [2] was 107, the “Population Apoptotic (%)” value [3] was 76% and the “Population Fragmented Nuclei (%)” value [3] was 15%. For the same molecule, the “Population Healthy Nuclei (%)” value [3] was 76%, the “Population Hoechst High Intensity Objects (%)” value [3] was 2% and the “Population Membrane Permeable-Phenotype (%)” value [3] was 41%. The “Population Mitochondria Different-Phenotype (%)” value [3] was 72%, the “Population Mitotic Cells (%)” value [3] was 23% and the “Population Normal (%)” value [3] was 97%. The “Population Pyknosed Nuclei (%)” value [3] was 8%, the “Population Tubulin-Different-Phenotype (%)” value [3] was 99% and the “Total Cell Count” value [3] was 160. The “Population Apoptotic (%)” value [4] was 81%, the “Population Fragmented Nuclei (%)” value [4] was 23% and the “Population Healthy Nuclei (%)” value [4] was 67%. The “Population Hoechst High Intensity Objects (%)” value [4] was 8%, the “Population Membrane Permeable-Phenotype (%)” value [4] was 51% and the “Population Mitochondria Different-Phenotype (%)” value [4] was 94%. The “Population Mitotic Cells (%)” value [4] was 18%, the “Population Normal (%)” value [4] was 91% and the “Population Pyknosed Nuclei (%)” value [4] was 9%. For the same molecule, the “Population Tubulin-Different-Phenotype (%)” value [4] was 100%, the “Total Cell Count” value [4] was 123 and the “Population Apoptotic (%)” value [5] was 46%. For the same molecule, the “Population Fragmented Nuclei (%)” value [5] was 17%, the “Population Healthy Nuclei (%)” value [5] was 73% and the “Population Hoechst High Intensity Objects (%)” value [5] was 2%. The “Population Membrane Permeable-Phenotype (%)” value [5] was 20%, the “Population Mitochondria Different-Phenotype (%)” value [5] was 29% and the “Population Mitotic Cells (%)” value [5] was 53%. For the same molecule, the “Population Normal (%)” value [5] was 97%, the “Population Pyknosed Nuclei (%)” value [5] was 9% and the “Population Tubulin-Different-Phenotype (%)” value [5] was 17%. For the same molecule, the “Total Cell Count” value [5] was 145, the “Population Apoptotic (%)” value [6] was 55% and the “Population Fragmented Nuclei (%)” value [6] was 21%. The “Population Healthy Nuclei (%)” value [6] was 69%, the “Population Hoechst High Intensity Objects (%)” value [6] was 12% and the “Population Membrane Permeable-Phenotype (%)” value [6] was 15%. For the same molecule, the “Population Mitochondria Different-Phenotype (%)” value [6] was 35%, the “Population Mitotic Cells (%)” value [6] was 44% and the “Population Normal (%)” value [6] was 87%. For the same molecule, the “Population Pyknosed Nuclei (%)” value [6] was 8%, the “Population Tubulin-Different-Phenotype (%)” value [6] was 10% and the “Total Cell Count” value [6] was 115. The “Population Apoptotic (%)” value [7] was 93%, the “Population Fragmented Nuclei (%)” value [7] was 18% and the “Population Healthy Nuclei (%)” value [7] was 72%. For the same molecule, the “Population Hoechst High Intensity Objects (%)” value [7] was 5%, the “Population Membrane Permeable-Phenotype (%)” value [7] was 61% and the “Population Mitochondria Different-Phenotype (%)” value [7] was 99%. The “Population Mitotic Cells (%)” value [7] was 6%, the “Population Normal (%)” value [7] was 94% and the “Population Pyknosed Nuclei (%)” value [7] was 9%. The “Population Tubulin-Different-Phenotype (%)” value [7] was 99%, the “Total Cell Count” value [7] was 180 and the “Population Apoptotic (%)” value [8] was 88%. The “Population Fragmented Nuclei (%)” value [8] was 22%, the “Population Healthy Nuclei (%)” value [8] was 70% and the “Population Hoechst High Intensity Objects (%)” value [8] was 10%. For the same molecule, the “Population Membrane Permeable-Phenotype (%)” value [8] was 84%, the “Population Mitochondria Different-Phenotype (%)” value [8] was 100% and the “Population Mitotic Cells (%)” value [8] was 11%. For the same molecule, the “Population Normal (%)” value [8] was 89%, the “Population Pyknosed Nuclei (%)” value [8] was 7% and the “Population Tubulin-Different-Phenotype (%)” value [8] was 100%. For the same molecule, the “Total Cell Count” value [8] was 135.
